Laboratory results: PubChem BioAssay
Inconclusive results are not listed.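 Rule for the calls, unless noted: active = viability increase at or above a cutoff of the median across tested compounds plus 3 SD (cut at about 8.5% in these data, passing the limit was not always enough); inconclusive = some gains above the cutoff, reason not given; inactive = the rest.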

What was measured:
[1] = OD615 S. cerevisiae growth inhibition, permissive medium, pilot counter-assay, permissive growth control for S. cerevisiae lifespan shortening project (AID 705;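 active = growth inhibition above 25% in both replicates, a cutoff set 3 SD above the mean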); conditions: OD615, 24 h, at 10 µM, hits give high values
In short: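 System: engineered DeaD yeast; Medium: permissive raffinose/galactose medium; Compound dosing: 10 µM single dose, 0.25% DMSO; Incubation: 4 h cell pre-growth, 24 h exposure at 30 °C; Technique: OD at 615 nm; Evaluation: growth inhibition from lowered OD615 after 24 h.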

[2] = Restrictive medium S. cerevisiae growth inhibition, OD615, pilot screen of yeast lifespan reduction project, restrictive growth control (AID 706;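 active = growth inhibition above a set limit, 3 SD over mean compound inhibition, in both replicates, cut at about 43% in these data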;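 note: modified DeaD lifespan yeast strain shifted to restrictive glucose medium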); conditions: OD615, 48 h, at 10 µM, hits give high values
In short: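 Material: modified S. cerevisiae; buffer or medium: CSMM-D glucose medium; doses: one concentration, 10 µM final, 0.25% DMSO; incubation: 48 h compound exposure at 30 °C; detection: optical density at 615 nm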

[3] = viability gain of MRP-1-high H69AR cells under doxorubicin, pilot screen, MRP-1 activator project, CellTiter-Glo, duplicate (AID 807); conditions: H69AR viability with doxorubicin, CellTiter-Glo luminescence; at 10 µM; hits give high values;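 note: compound pretreatment 18-22 h then 72 h combined with doxorubicin; 0% = doxorubicin alone and 100% = vehicle without doxorubicin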
[4] = growth suppression of beta-catenin knockout HCT116, pilot screen, human colon tumor cells (AID 823;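 active = cell viability at or below a set limit in both duplicate runs, the limit being the all-compound median minus 4 SD, cut at about 23% in these data, passing the limit was not always enough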;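 note: 0% = wells killed by 20 µM Hyamine and 100% = untreated DMSO cell wells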); conditions: CellTiter-Glo, 60 h, at 10 µM, hits give low values
[5] = growth suppression of PTEN-deleted HCT116, pilot screen, cell-based, HCT116 clonal line, CellTiter-Glo (AID 824;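 active = viability at or below 27.92% in each of two runs, the all-compound median minus 4 SD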;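 note: 0% = 20 µM Hyamine control and 100% = vehicle cell control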); conditions: 60 h, at 10 µM, hits give low values
[6] = inhibitors of the yeast RAM network, pilot screen, dse1pr::URA3 reporter, 5-FOA selection (AID 869;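 active = inhibition over a set limit, the all-compound mean plus 3 SD, in both replicate runs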;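 note: 0% = DMSO wells with no growth and 100% = 10 µM 1-NA-PP1 with full growth; RAM network block rescues cells from 5-FOA so hits raise OD615 growth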); conditions: S. cerevisiae dse1pr::URA3 5-FOA growth, OD615, 2 d; at 10 µM; hits give high values; strain carries analog-sensitive mutant Cbk1 kinase
[7] = RAM signaling pathway blockade in yeast – S. cerevisiae, Pdr1DBD-CYC8 efflux-inhibited sensitized strain, primary screen (AID 1298;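 active = RAM network inhibition above 8.4% in each of two replicates, 3 SD over the compound average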;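 note: 0% = DMSO untreated cells without growth and 100% = 10 µM 1-NA-PP1 full growth; higher means more yeast growth rescued from 5-FOA killing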); conditions: S. cerevisiae cbk1-as DSE1-URA3 strain, 5-FOA growth OD615, 2 d; at 50 µM; hits give high values

O=c1cc(O)c2c(=O)n(-c3ccccc3)c3ccccc3c2o1
inactive: growth inhibition [1] 8.67% | growth inhibition [2] 4.96% | viability increase [3] -4.59% | viability [4] 98.3% | viability [5] 87.1% | inhibition [6] 0.67% | RAM network inhibition [7] 0.42%

Cc1ccc(-c2nnc(SCC(=O)Nc3ccccc3F)o2)cc1
inactive: growth inhibition [1] -11.9% | growth inhibition [2] 2.46% | viability increase [3] -0.16% | viability [4] 41.8% | viability [5] 37.8% | inhibition [6] 4.38% | RAM network inhibition [7] 5.9%

O=C(CCCC1=NS(=O)(=O)c2ccccc2N1)N1CCN(c2ccc(Cl)cc2)CC1
inactive: growth inhibition [1] -17.7% | growth inhibition [2] -0.86% | viability increase [3] -0.04% | viability [4] 91.7% | viability [5] 78.3% | inhibition [6] 0.37% | RAM network inhibition [7] 0.9%

CCOc1ccc(N(CC(=O)NCC(C)C)S(C)(=O)=O)cc1
inactive: growth inhibition [1] 6.66% | growth inhibition [2] -4.28% | viability increase [3] -0.04% | viability [4] 98% | viability [5] 102% | inhibition [6] 0.96% | RAM network inhibition [7] 1.12%

CCOc1ccc2ccccc2c1C(=O)Nc1cc(=O)n(C)c(=O)n1C
inactive: growth inhibition [1] -8.05% | growth inhibition [2] -21.5% | viability increase [3] 0.11% | viability [4] 107% | viability [5] 94.4% | inhibition [6] 1.17% | RAM network inhibition [7] -1.04%

CN1CCN(C(=O)c2cn(C)c3ccc(S(=O)(=O)N(C)C4CCCCC4)cc3c2=O)CC1
inactive: growth inhibition [1] -7.8% | growth inhibition [2] -13.2% | viability increase [3] -2.39% | viability [4] 102% | viability [5] 101% | inhibition [6] 0% | RAM network inhibition [7] -0.26%

CN(CCNC(=O)Cn1c(=O)sc2ccccc21)Cc1ccccc1
inactive: growth inhibition [1] -1.18% | growth inhibition [2] -7.1% | viability increase [3] -5.12% | viability [4] 77.7% | viability [5] 82.3% | inhibition [6] 1.27% | RAM network inhibition [7] -1.1%

CCOc1ccc(CC(=O)Nc2c(C(N)=O)oc3ccc(Br)cc23)cc1OCC
inactive: growth inhibition [1] -12% | growth inhibition [2] -15.8% | viability increase [3] -5.14% | viability [4] 61% | viability [5] 45% | inhibition [6] 2.49% | RAM network inhibition [7] 0.56%

COc1ccc(Nc2ncnc3c2oc2ccccc23)cc1
inactive: growth inhibition [1] -9.29% | growth inhibition [2] 16.5% | viability increase [3] -2.52% | viability [4] 92.5% | viability [5] 92% | inhibition [6] -0.035% | RAM network inhibition [7] 4.44%

O=C(c1ccc(CS(=O)(=O)c2ccccc2)o1)N1CCN(c2ncccn2)CC1
inactive: growth inhibition [1] 2.63% | growth inhibition [2] -5.3% | viability increase [3] -4.07% | viability [4] 104% | viability [5] 102% | inhibition [6] 0.185% | RAM network inhibition [7] 2.87%

COc1ccc(C(=O)N2CCC(C(=O)Nc3ccc(OC)c(OC)c3)CC2)cc1
inactive: growth inhibition [1] -6.75% | growth inhibition [2] -8.78% | viability increase [3] -0.38% | viability [4] 89.7% | viability [5] 89% | inhibition [6] 1.28% | RAM network inhibition [7] 2.4%

Cn1c(=O)[nH]c(=O)c2c1nc(N1CCC(Cc3ccccc3)CC1)n2Cc1ccccc1
inactive: growth inhibition [1] -19.2% | growth inhibition [2] -10.1% | viability increase [3] -6.11% | viability [4] 82.8% | viability [5] 69.5% | inhibition [6] 2.9% | RAM network inhibition [7] 3.08%

CC(=O)Nc1c2c(nn1-c1cccc(Cl)c1)CS(=O)C2 (stereo not given)
inactive: growth inhibition [1] 3.89% | growth inhibition [2] -5.49% | viability increase [3] -0.33% | viability [4] 94.1% | viability [5] 100% | inhibition [6] 1.38% | RAM network inhibition [7] 0.11%

C=CCn1c(C(C)NC(=O)COC)nc2ccccc21 (stereo not given)
inactive: growth inhibition [1] -2.42% | growth inhibition [2] -4.71% | viability increase [3] -2.08% | viability [4] 98.7% | viability [5] 96.2% | inhibition [6] 0.935% | RAM network inhibition [7] 3.54%

O=C(c1cc(-c2cccc(O)c2)on1)N1CCCCC1
inactive: growth inhibition [1] 0.145% | growth inhibition [2] 10.4% | viability increase [3] 0.08% | viability [4] 101% | viability [5] 103% | inhibition [6] -0.46% | RAM network inhibition [7] 4.74%

COc1ccc2nc(NC(=O)c3ccc4ncsc4c3)sc2c1
inactive: growth inhibition [1] 0.465% | growth inhibition [2] 13% | viability increase [3] -3.84% | viability [4] 81.3% | viability [5] 82.5% | inhibition [6] 3.54% | RAM network inhibition [7] 8.79%

Cc1cc(NC(=O)COC(=O)c2ccc(F)c(S(=O)(=O)N3CCOCC3)c2)no1
inactive: growth inhibition [1] -13.5% | growth inhibition [2] -21.9% | viability increase [3] -1.16% | viability [4] 103% | viability [5] 96.8% | inhibition [6] 1.03% | RAM network inhibition [7] 3.16%

O=C(O)CCCC(=O)NCCCc1ccccc1
inactive: growth inhibition [1] -6.08% | growth inhibition [2] 3.99% | viability increase [3] -2.85% | viability [4] 98.5% | viability [5] 89.8% | inhibition [6] 1.02% | RAM network inhibition [7] 2.45%

CCCCCn1c(CNC(=O)CCC)nc2ccccc21
inactive: growth inhibition [1] -7.29% | growth inhibition [2] -2.36% | viability increase [3] -2.97% | viability [4] 101% | viability [5] 96.4% | inhibition [6] 2.5% | RAM network inhibition [7] 0.64%

Cc1cc(C)cc(N(CC(=O)N2CCc3ccccc32)S(=O)(=O)c2c(C)noc2C)c1
inactive: growth inhibition [1] -11.2% | growth inhibition [2] -5.73% | viability increase [3] -4.52% | viability [4] 90.4% | viability [5] 89.9% | inhibition [6] 2.83% | RAM network inhibition [7] 0.55%

COC(=O)c1c(C(=O)OC)c2n(c1C)Cc1ccccc1C2
inactive: growth inhibition [1] -4.47% | growth inhibition [2] -1.14% | viability increase [3] -1.39% | viability [4] 86.6% | viability [5] 90.2% | inhibition [6] 1.85% | RAM network inhibition [7] 1.43%

COc1ccc(NC(=O)N(CCC(C)C)C(C)c2ccccn2)c(OC)c1 (stereo not given)
inactive: growth inhibition [1] -5% | growth inhibition [2] 7.73% | viability increase [3] -3.52% | viability [4] 79.2% | viability [5] 85.6% | inhibition [6] 1.11% | RAM network inhibition [7] 3.79%

O=c1cc(N2CCOCC2)[nH]c(=O)n1-c1ccc(Cl)cc1
inactive: growth inhibition [1] -5.36% | growth inhibition [2] -6.01% | viability increase [3] -1.67% | viability [4] 105% | viability [5] 97.2% | inhibition [6] 1.17% | RAM network inhibition [7] 1.09%

Cc1sc2nc(SCC(=O)NCc3ccco3)n(C)c(=O)c2c1C
inactive: growth inhibition [1] -4.25% | growth inhibition [2] -12.5% | viability increase [3] -4.96% | viability [4] 105% | viability [5] 94.3% | inhibition [6] 2.1% | RAM network inhibition [7] 3.82%

CCN(CC)S(=O)(=O)c1ccc(Cl)c(C(=O)NC)c1
inactive: growth inhibition [1] -15.4% | growth inhibition [2] -16.3% | viability increase [3] -0.22% | viability [4] 105% | viability [5] 96.4% | inhibition [6] 0.985% | RAM network inhibition [7] 3.63%

Cc1[nH]n(-c2ccccc2)c(=O)c1S(=O)(=O)c1ccccc1
inactive: growth inhibition [1] -0.29% | growth inhibition [2] -3.15% | viability increase [3] 0.62% | viability [4] 102% | viability [5] 98.7% | inhibition [6] 0.08% | RAM network inhibition [7] 2.99%

CCN1C(=O)NC2C1N(S(C)(=O)=O)CCN2S(C)(=O)=O (stereo not given)
inactive: growth inhibition [1] -1.72% | growth inhibition [2] 2.34% | viability increase [3] -0.57% | viability [4] 108% | viability [5] 92.1% | inhibition [6] 1.29% | RAM network inhibition [7] 4.02%

Cc1noc(C(=O)NCc2cccnc2)c1Cl
inactive: growth inhibition [1] -7.93% | growth inhibition [2] -8.18% | viability increase [3] 1.31% | viability [4] 110% | viability [5] 101% | inhibition [6] 0.865% | RAM network inhibition [7] 5.93%

Cc1cc(Nc2ccc(F)cc2C)n2nc(C)nc2n1
inactive: growth inhibition [1] -2.58% | growth inhibition [2] -5.02% | viability increase [3] -1.42% | viability [4] 101% | viability [5] 98.7% | inhibition [6] 2.01% | RAM network inhibition [7] 5.08%

CN(C)c1nc(N)nc(N(c2ccccc2)c2ccccc2)n1
inactive: growth inhibition [1] -12.3% | growth inhibition [2] -28.1% | viability increase [3] -2.5% | viability [4] 93.6% | viability [5] 90.8% | inhibition [6] -0.635% | RAM network inhibition [7] 2.96%

COc1ccc(NC(=O)c2c(NC(=O)CNCc3ccco3)sc3c2CCC3)c(OC)c1
inactive: growth inhibition [1] -3.54% | growth inhibition [2] -19% | viability increase [3] -1.44% | viability [4] 88.7% | viability [5] 79.2% | inhibition [6] 1.43% | RAM network inhibition [7] 5.28%

Cn1c(SCC(=O)NCC2CCCO2)nc2c([nH]c3ccccc32)c1=O (stereo not given)
inactive: growth inhibition [1] 2.66% | growth inhibition [2] -9.87% | viability increase [3] -5.32% | viability [4] 90.5% | viability [5] 91.7% | inhibition [6] 0.065% | RAM network inhibition [7] 2.79%

Cc1cc(C)cc(NC(=O)CSc2nc3c(c(=O)n2C)SC(C)C3)c1 (stereo not given)
inactive: growth inhibition [1] -2.6% | growth inhibition [2] 2.95% | viability increase [3] -2.79% | viability [4] 89.3% | viability [5] 92% | inhibition [6] 2.04% | RAM network inhibition [7] 6.37%

COc1ccccc1C(=O)N(Cc1nc(-c2ccc(Cl)cc2)no1)C(C)C
inactive: growth inhibition [1] -17.9% | growth inhibition [2] -20.1% | viability increase [3] 1.78% | viability [4] 69% | viability [5] 71.3% | inhibition [6] 0.605% | RAM network inhibition [7] 6.95%

COc1ccc(NC(C)=O)cc1NC(=O)CSc1nnc(-c2cccnc2)n1C
inactive: growth inhibition [1] -5.75% | growth inhibition [2] -0.47% | viability increase [3] -0.83% | viability [4] 104% | viability [5] 100% | inhibition [6] 0.485% | RAM network inhibition [7] 1.19%
